Laboratory results reported in ChEMBL document CHEMBL1926577, “Novel 1,3,4-heterodiazole analogues: synthesis and in-vitro antitumor activity” (2012).

Tests used:
Format in all cases: functional
Malme-3M = assay: Growth inhibition of human MALME-3M cells at 10 uM after 48 hrs by coulter counter method; settings: read-out: GI
Summary of the method: (§1)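 NCI 60-cell-line panel, single dose. Compound dissolved first in DMSO, then diluted in phosphate-buffered saline so that every final dilution held under 1% DMSO. Duplicate wells received cells at 6 × 10⁴ cells/ml. Controls held PBS/DMSO at the same dilution. Plates were incubated 48 h at 37 °C under 5% CO₂. Cells were then diluted 10-fold in saline and counted on a Coulter counter, with counts corrected for the dilution. Results are given as percent growth inhibition.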

TK-10 = assay: Growth inhibition of human TK10 cells at 10 uM after 48 hrs by coulter counter method; settings: TK-10, 48 h, read-out: GI; summary of the method: as §1
NCI/ADR-RES = assay: Growth inhibition of human NCI/ADR-RES cells at 10 uM after 48 hrs by coulter counter method; settings: read-out: GI; summary of the method: as §1
KM12 = assay: Growth inhibition of human KM12 cells at 10 uM after 48 hrs by coulter counter method; settings: KM12, 48 h, read-out: GI; summary of the method: as §1
ACHN = assay: Growth inhibition of human ACHN cells at 10 uM after 48 hrs by coulter counter method; settings: read-out: GI; summary of the method: as §1
UO-31 = assay: Growth inhibition of human UO31 cells at 10 uM after 48 hrs by coulter counter method; settings: UO-31, 48 h, read-out: GI; summary of the method: as §1
CAKI-1 = assay: Growth inhibition of human Caki1 cells at 10 uM after 48 hrs by coulter counter method; settings: CAKI-1, 48 h, read-out: GI; summary of the method: as §1
UACC-62 = assay: Growth inhibition of human UACC62 cells at 10 uM after 48 hrs by coulter counter method; settings: UACC-62, 48 h, read-out: GI; summary of the method: as §1
SNB-19 = assay: Growth inhibition of human SNB19 cells at 10 uM after 48 hrs by coulter counter method; settings: SNB-19, 48 h, read-out: GI; summary of the method: as §1
CCRF-CEM = assay: Growth inhibition of human CCRF-CEM cells at 10 uM after 48 hrs by coulter counter method; settings: read-out: GI; summary of the method: as §1
MDA-MB-468 = assay: Growth inhibition of human MDA-MB-468 cells at 10 uM after 48 hrs by coulter counter method; settings: MDA-MB-468, 48 h, read-out: GI; summary of the method: as §1
HL-60(TB) = assay: Growth inhibition of human HL-60(TB) cells at 10 uM after 48 hrs by coulter counter method; settings: HL-60, 48 h, read-out: GI
Summary of the method: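 Single-dose screen on the NCI 60-line panel (leukemia subpanel). Compound is dissolved in DMSO and diluted in PBS, with final DMSO below 1%. Duplicate wells hold 6 × 10⁴ cells/ml at 37 °C, 5% CO₂, for 48 h. Cells are counted by Coulter counter after 10-fold saline dilution. Read-out is percent growth versus PBS/DMSO controls, expressed as % growth inhibition.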

EKVX = assay: Growth inhibition of human EKVX cells at 10 uM after 48 hrs by coulter counter method; settings: read-out: GI; summary of the method: as §1
A498 = assay: Growth inhibition of human A498 cells at 10 uM after 48 hrs by coulter counter method; settings: A498, 48 h, read-out: GI; summary of the method: as §1
MDA-MB-435 = assay: Growth inhibition of human MDA-MB-435 cells at 10 uM after 48 hrs by coulter counter method; settings: MDA-MB-435, 48 h, read-out: GI; summary of the method: as §1
U-251 = assay: Growth inhibition of human U251 cells at 10 uM after 48 hrs by coulter counter method; settings: U-251, 48 h, read-out: GI; summary of the method: as §1
M14 = assay: Growth inhibition of human M14 cells at 10 uM after 48 hrs by coulter counter method; settings: M14, 48 h, read-out: GI; summary of the method: as §1
SF-268 = assay: Growth inhibition of human SF268 cells at 10 uM after 48 hrs by coulter counter method; settings: SF-268, 48 h, read-out: GI; summary of the method: as §1
786-0 = assay: Growth inhibition of human 786-0 cells at 10 uM after 48 hrs by coulter counter method; settings: 786-0, 48 h, read-out: GI; summary of the method: as §1
HCT-116 = assay: Growth inhibition of human HCT116 cells at 10 uM after 48 hrs by coulter counter method; settings: HCT-116, 48 h, read-out: GI; summary of the method: as §1
NCI-H522 = assay: Growth inhibition of human NCI-H522 cells at 10 uM after 48 hrs by coulter counter method; settings: NCI-H522, 48 h, read-out: GI; summary of the method: as §1
SK-MEL-28 = assay: Growth inhibition of human SK-MEL-28 cells at 10 uM after 48 hrs by coulter counter method; settings: SK-MEL-28, 48 h, read-out: GI; summary of the method: as §1
NCI-H322M = assay: Growth inhibition of human NCI-H322M cells at 10 uM after 48 hrs by coulter counter method; settings: read-out: GI; summary of the method: as §1
MCF7 = assay: Growth inhibition of human MCF7 cells at 10 uM after 48 hrs by coulter counter method; settings: MCF7, 48 h, read-out: GI; summary of the method: as §1
SK-MEL-2 = assay: Growth inhibition of human SK-MEL-2 cells at 10 uM after 48 hrs by coulter counter method; settings: SK-MEL-2, 48 h, read-out: GI; summary of the method: as §1
PC-3 = assay: Growth inhibition of human PC3 cells at 10 uM after 48 hrs by coulter counter method; settings: PC-3, 48 h, read-out: GI; summary of the method: as §1
HT-29 = assay: Growth inhibition of human HT-29 cells at 10 uM after 48 hrs by coulter counter method; settings: HT-29, 48 h, read-out: GI; summary of the method: as §1
IGROV-1 = assay: Growth inhibition of human IGROV1 cells at 10 uM after 48 hrs by coulter counter method; settings: IGROV-1, 48 h, read-out: GI; summary of the method: as §1
T47D = assay: Growth inhibition of human T47D cells at 10 uM after 48 hrs by coulter counter method; settings: read-out: GI; summary of the method: as §1
NCI-H23 = assay: Growth inhibition of human NCI-H23 cells at 10 uM after 48 hrs by coulter counter method; settings: NCI-H23, 48 h, read-out: GI; summary of the method: as §1
NCI-H226 = assay: Growth inhibition of human NCI-H226 cells at 10 uM after 48 hrs by coulter counter method; settings: NCI-H226, 48 h, read-out: GI; summary of the method: as §1
RPMI-8226 = assay: Growth inhibition of human RPMI8226 cells at 10 uM after 48 hrs by coulter counter method; settings: RPMI-8226, 48 h, read-out: GI; summary of the method: as §1
SNB-75 = assay: Growth inhibition of human SNB75 cells at 10 uM after 48 hrs by coulter counter method; settings: SNB-75, 48 h, read-out: GI; summary of the method: as §1
UACC-257 = assay: Growth inhibition of human UACC257 cells at 10 uM after 48 hrs by coulter counter method; settings: UACC-257, 48 h, read-out: GI; summary of the method: as §1
K562 = assay: Growth inhibition of human K562 cells at 10 uM after 48 hrs by coulter counter method; settings: K562, 48 h, read-out: GI; summary of the method: as §1
A549 = assay: Growth inhibition of human A549 cells at 10 uM after 48 hrs by coulter counter method; settings: A549, 48 h, read-out: GI; summary of the method: as §1
MOLT-4 = assay: Growth inhibition of human MOLT4 cells at 10 uM after 48 hrs by coulter counter method; settings: MOLT-4, 48 h, read-out: GI; summary of the method: as §1
HCT-15 = assay: Growth inhibition of human HCT15 cells at 10 uM after 48 hrs by coulter counter method; settings: HCT-15, 48 h, read-out: GI; summary of the method: as §1
OVCAR-8 = assay: Growth inhibition of human OVCAR8 cells at 10 uM after 48 hrs by coulter counter method; settings: OVCAR-8, 48 h, read-out: GI; summary of the method: as §1
SK-MEL-5 = assay: Growth inhibition of human SK-MEL-5 cells at 10 uM after 48 hrs by coulter counter method; settings: SK-MEL-5, 48 h, read-out: GI; summary of the method: as §1
SR = assay: Growth inhibition of human SR cells at 10 uM after 48 hrs by coulter counter method; settings: read-out: GI; summary of the method: as §1
BT-549 = assay: Growth inhibition of human BT549 cells at 10 uM after 48 hrs by coulter counter method; settings: BT-549, 48 h, read-out: GI; summary of the method: as §1
SF-295 = assay: Growth inhibition of human SF295 cells at 10 uM after 48 hrs by coulter counter method; settings: SF-295, 48 h, read-out: GI; summary of the method: as §1
LOX IMVI = assay: Growth inhibition of human LOXIMVI cells at 10 uM after 48 hrs by coulter counter method; settings: read-out: GI; summary of the method: as §1
SN12C = assay: Growth inhibition of human SN12C cells at 10 uM after 48 hrs by coulter counter method; settings: read-out: GI; summary of the method: as §1

NC1=CC(N)=NC2OC(c3ccc(Cl)cc3)=NN12 (stereo not given) was tested, and the inhibition of growth at 10 µM (Malme-3M) was under 10%, the inhibition of growth at 10 µM (TK-10) was under 10% and the inhibition of growth at 10 µM (NCI/ADR-RES) was under 10%. The inhibition of growth at 10 µM (KM12) was under 10%, the inhibition of growth at 10 µM (ACHN) was under 10% and the inhibition of growth at 10 µM (UO-31) was 23.8%. It also gave an inhibition of growth at 10 µM (CAKI-1) of 20.5%, an inhibition of growth at 10 µM (UACC-62) of under 10% and an inhibition of growth at 10 µM (SNB-19) of under 10%. The inhibition of growth at 10 µM (CCRF-CEM) was under 10%, the inhibition of growth at 10 µM (MDA-MB-468) was under 10% and the inhibition of growth at 10 µM (HL-60(TB)) was under 10%. It also gave an inhibition of growth at 10 µM (EKVX) of under 10%, an inhibition of growth at 10 µM (A498) of under 10% and an inhibition of growth at 10 µM (MDA-MB-435) of under 10%. The inhibition of growth at 10 µM (U-251) was under 10%, the inhibition of growth at 10 µM (M14) was under 10% and the inhibition of growth at 10 µM (SF-268) was under 10%. For the same compound, the inhibition of growth at 10 µM (786-0) was under 10%, the inhibition of growth at 10 µM (HCT-116) was under 10% and the inhibition of growth at 10 µM (NCI-H522) was 14%. It also gave an inhibition of growth at 10 µM (SK-MEL-28) of under 10%, an inhibition of growth at 10 µM (NCI-H322M) of under 10% and an inhibition of growth at 10 µM (MCF7) of under 10%. The inhibition of growth at 10 µM (SK-MEL-2) was 10.3%, the inhibition of growth at 10 µM (PC-3) was 16.3% and the inhibition of growth at 10 µM (HT-29) was under 10%. The inhibition of growth at 10 µM (IGROV-1) was under 10%, the inhibition of growth at 10 µM (T47D) was under 10% and the inhibition of growth at 10 µM (NCI-H23) was under 10%. For the same compound, the inhibition of growth at 10 µM (NCI-H226) was under 10%, the inhibition of growth at 10 µM (RPMI-8226) was under 10% and the inhibition of growth at 10 µM (SNB-75) was under 10%. It also gave an inhibition of growth at 10 µM (UACC-257) of under 10%, an inhibition of growth at 10 µM (K562) of under 10% and an inhibition of growth at 10 µM (A549) of under 10%. The inhibition of growth at 10 µM (MOLT-4) was under 10%, the inhibition of growth at 10 µM (HCT-15) was under 10% and the inhibition of growth at 10 µM (OVCAR-8) was under 10%. For the same compound, the inhibition of growth at 10 µM (SK-MEL-5) was under 10%, the inhibition of growth at 10 µM (SR) was under 10% and the inhibition of growth at 10 µM (BT-549) was under 10%. It also gave an inhibition of growth at 10 µM (SF-295) of under 10%, an inhibition of growth at 10 µM (LOX IMVI) of under 10% and an inhibition of growth at 10 µM (SN12C) of under 10%.
